# What was measured:
# [1] = system: HEL; test: Cytotoxicity against Herpes simplex virus 2 G infected HEL cells by trypan blue exclusion method; type: cell-based; settings: human, hel
# Summary of the method: (§1)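 Uninfected confluent cultures were run in parallel with the infected cultures. Medium was replaced by 1 ml maintenance medium with serial compound concentrations; cell controls received no compound. Cultures were incubated at 37 °C. After 2 and 7 days, compound was withdrawn and viability was determined by trypan blue exclusion.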
# [2] = system: Feline coronavirus; test: Antiviral activity against Feline coronavirus infected in cat CRFK cells assessed as protection from virus-induced cytopathogenicity by MTT assay; type: functional, organism-based; settings: Alphacoronavirus 1, CRFK
# [3] = system: Coxsackievirus B4; test: Antiviral activity against Human coxsackievirus B4 infected in human HeLa cells assessed as protection from virus-induced cytopathogenicity after 2 days by MTT assay; type: functional, organism-based; settings: Enterovirus B, 48 h
# [4] = system: Streptococcus viridans; test: Antibacterial activity against Streptococcus viridans after 24 hrs by broth microdilution method; type: functional; settings: Streptococcus viridans, 24 h; read-out: MIC
# Summary of the method: (§2)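 Clinical isolates. Each dilution received 100 μl of 0.5 McFarland fresh culture. Solvent (DMSO), growth and standard controls were included. Tubes were incubated at 37 °C for 24 h. MIC is the highest dilution showing no turbidity. Tests were run in triplicate, with at least two repetitions.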
# [5] = system: Respiratory syncytial virus; test: Antiviral activity against Respiratory syncytial virus infected in human HeLa cells assessed as protection from virus-induced cytopathogenicity after 4 days by MTT assay; type: functional, organism-based; settings: 96 h
# [6] = system: Mammalian orthoreovirus 1; test: Antiviral activity against Reovirus 1 infected in african green monkey Vero cells assessed as protection from virus-induced cytopathogenicity after 6 to 7 days by MTT assay; type: functional, organism-based; settings: Mammalian orthoreovirus 1, Vero
# [7] = system: Human alphaherpesvirus 1; test: Antiviral activity against acyclovir-sensitive Herpes simplex virus 1 KOS infected in HEL cells assessed as protection from virus-induced cytopathogenicity after 2 to 3 days by MTT assay; type: functional, organism-based; settings: Human alphaherpesvirus 1, KOS
# [8] = system: Vero; test: Cytotoxicity against PIV 3 infected african green monkey Vero cells by trypan blue exclusion method; type: cell-based; settings: chlorocebus sabaeus, vero; summary of the method: as §1
# [9] = system: Human alphaherpesvirus 1; test: Antiviral activity against Herpes simplex virus 1 KOS infected in HEL cells assessed as protection from virus-induced cytopathogenicity after 2 to 3 days by MTT assay; type: functional, organism-based; settings: Human alphaherpesvirus 1, KOS
# [10] = system: Human respirovirus 3; test: Antiviral activity against PIV 3 infected in african green monkey Vero cells assessed as protection from virus-induced cytopathogenicity after 6 to 7 days by MTT assay; type: functional, organism-based; settings: Human respirovirus 3, Vero
# [11] = system: Proteus mirabilis; test: Antibacterial activity against Proteus mirabilis after 24 hrs by broth microdilution method; type: functional; settings: Proteus mirabilis, 24 h; read-out: MIC; summary of the method: as §2
# [12] = system: HeLa; test: Cytotoxicity against Human coxsackievirus B4 infected human HeLa cells by trypan blue exclusion method; type: cell-based; settings: hela; summary of the method: as §1
# [13] = system: Human alphaherpesvirus 2; test: Antiviral activity against Herpes simplex virus 2 G infected in HEL cells assessed as protection from virus-induced cytopathogenicity after 2 to 3 days by MTT assay; type: functional, organism-based; settings: Human alphaherpesvirus 2, strain G
# [14] = system: HeLa; test: Cytotoxicity against Respiratory syncytial virus infected human HeLa cells by trypan blue exclusion method; type: cell-based; settings: hela; summary of the method: as §1
# [15] = system: Sindbis virus; test: Antiviral activity against Sindbis virus infected in african green monkey Vero cells assessed as protection from virus-induced cytopathogenicity after 2 to 3 days by MTT assay; type: functional, organism-based
# [16] = system: Punta Toro virus; test: Antiviral activity against Punta Toro virus infected in african green monkey Vero cells assessed as protection from virus-induced cytopathogenicity by MTT assay; type: functional, organism-based
# [17] = system: MDCK; test: Cytotoxicity against Influenza B virus infected MDCK cells by trypan blue exclusion method; type: cell-based, Canis lupus familiaris; settings: dog
# [18] = Cytotoxicity against Feline herpesvirus infected cat CRFK cells by trypan blue exclusion method; type: cell-based, Felis catus; settings: crfk; summary of the method: as §1
# [19] = system: Influenza A virus; test: Antiviral activity against Influenza A virus H3N2 infected in MDCK cells assessed as protection from virus-induced cytopathogenicity after 6 to 7 days by MTT assay; type: functional, organism-based
# [20] = system: Influenza A virus; test: Antiviral activity against Influenza A virus H1N1 infected in MDCK cells assessed as protection from virus-induced cytopathogenicity after 6 to 7 days by MTT assay; type: functional, organism-based
# [21] = Cytotoxicity against HIV1 3B-infected human MT4 cells by MTT assay; type: cell-based; settings: MT4 cells infected with HIV-1 3B
# Summary of the method: (§3)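 MT-4 cells (3 × 10^4 per well) were cultured in microdilution trays with various concentrations of compound, then incubated 5 days at 37 °C, and viable cell number was read by MTT.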
# [22] = system: HeLa; test: Cytotoxicity against VSV infected human HeLa cells by trypan blue exclusion method; type: cell-based; settings: hela; summary of the method: as §1
# [23] = system: Vero; test: Cytotoxicity against Human coxsackievirus B4 infected african green monkey Vero cells by trypan blue exclusion method; type: cell-based; settings: chlorocebus sabaeus, vero; summary of the method: as §1
# [24] = system: Human immunodeficiency virus 2; test: Antiviral activity against HIV2 ROD infected in human MT4 cells assessed as protection from virus-induced cytopathogenicity after 5 days by MTT assay; type: functional, organism-based; settings: Human immunodeficiency virus 2, ISOLATE ROD, MT4, 120 h
# Summary of the method: (§4)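 MT-4 cells at 3 × 10^4 per well were infected with HIV (IIIB or ROD) at 50% cell culture infective doses. Graded compound concentrations were added immediately after infection. Plates were incubated for 5 days at 37 °C and viable cells were counted by MTT.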
# [25] = system: Vero; test: Cytotoxicity against Reovirus 1 infected african green monkey Vero cells by trypan blue exclusion method; type: cell-based; settings: chlorocebus sabaeus, vero; summary of the method: as §1
# [26] = system: Human immunodeficiency virus 1; test: Antiviral activity against HIV1 3B-infected in human MT4 cells assessed as protection from virus-induced cytopathogenicity after 5 days by MTT assay; type: functional, organism-based; settings: Human immunodeficiency virus 1, 3B, MT4, 120 h; summary of the method: as §4
# [27] = system: Vesicular stomatitis virus; test: Antiviral activity against VSV infected in human HeLa cells assessed as protection from virus-induced cytopathogenicity after 1 to 2 days by MTT assay; type: functional, organism-based
# [28] = system: HEL; test: Cytotoxicity against Herpes simplex virus 1 KOS infected HEL cells by trypan blue exclusion method; type: cell-based; settings: human, hel; summary of the method: as §1
# [29] = system: HEL; test: Cytotoxicity against VSV infected HEL cells by trypan blue exclusion method; type: cell-based; settings: human, hel; summary of the method: as §1
# [30] = Cytotoxicity against HIV2 ROD infected human MT4 cells by MTT assay; type: cell-based; settings: MT4 cells infected with HIV-2 ROD; summary of the method: as §3
# [31] = system: Escherichia coli; test: Antibacterial activity against Escherichia coli after 24 hrs by broth microdilution method; type: functional; settings: Escherichia coli, 24 h; read-out: MIC; summary of the method: as §2
# [32] = system: HEL; test: Cytotoxicity against acyclovir-sensitive Herpes simplex virus 1 KOS infected HEL cells by trypan blue exclusion method; type: cell-based; settings: human; summary of the method: as §1
# [33] = system: Influenza B virus; test: Antiviral activity against Influenza B virus infected in MDCK cells assessed as protection from virus-induced cytopathogenicity after 6 to 7 days by MTT assay; type: functional, organism-based
# [34] = system: Vesicular stomatitis virus; test: Antiviral activity against VSV infected in HEL cells assessed as protection from virus-induced cytopathogenicity after 1 to 2 days by MTT assay; type: functional, organism-based
# [35] = system: HEL; test: Cytotoxicity against Vaccinia virus infected HEL cells by trypan blue exclusion method; type: cell-based; settings: human, hel; summary of the method: as §1
# [36] = system: Felid alphaherpesvirus 1; test: Antiviral activity against Feline herpesvirus infected in cat CRFK cells assessed as protection from virus-induced cytopathogenicity by MTT assay; type: functional, organism-based; settings: Felid alphaherpesvirus 1, CRFK
# [37] = system: Klebsiella pneumoniae; test: Antibacterial activity against Klebsiella pneumoniae after 24 hrs by broth microdilution method; type: functional; settings: Klebsiella pneumoniae, 24 h; read-out: MIC; summary of the method: as §2
# [38] = system: Vero; test: Cytotoxicity against Sindbis virus infected african green monkey Vero cells by trypan blue exclusion method; type: cell-based; settings: chlorocebus sabaeus, vero; summary of the method: as §1
# [39] = system: Coxsackievirus B4; test: Antiviral activity against Human coxsackievirus B4 infected in african green monkey Vero cells assessed as protection from virus-induced cytopathogenicity after 2 days by MTT assay; type: functional, organism-based; settings: Enterovirus B, 48 h
# [40] = system: Vero; test: Cytotoxicity against Punta Toro virus infected african green monkey Vero cells by trypan blue exclusion method; type: cell-based; settings: chlorocebus sabaeus, vero; summary of the method: as §1
smiles,measurement,setting,value
COc1cc(/C=C/C(=O)CC(=O)/C=C/c2ccc(OC(=O)CCC(NC(=O)c3ccc(NCc4cnc5nc(N)[nH]c(=O)c5n4)cc3)C(=O)O)c(OC)c2)ccc1OC(=O)CCC(NC(=O)c1ccc(NCc2cnc3nc(N)[nH]c(=O)c3n2)cc1)C(=O)O (centres undefined),CC50,[1],> 0.082 µM
same,EC50,[2],> 0.03 µM
same,EC50,[3],> 0.082 µM
same,MIC,[4],0.27 µM
same,EC50,[5],> 0.082 µM
same,EC50,[6],> 0.082 µM
same,EC50,[7],> 0.082 µM
same,CC50,[8],> 0.082 µM
same,EC50,[9],> 0.082 µM
same,EC50,[10],> 0.082 µM
same,MIC,[11],0.54 µM
same,CC50,[12],> 0.082 µM
same,EC50,[13],> 0.082 µM
same,CC50,[14],> 0.082 µM
same,EC50,[15],> 0.082 µM
same,EC50,[16],> 0.082 µM
same,CC50,[17],0.082 µM
same,CC50,[18],0.011 µM
same,EC50,[19],> 0.082 µM
same,EC50,[20],> 0.082 µM
same,CC50,[21],> 0.036 µM
same,CC50,[22],> 0.082 µM
same,CC50,[23],> 0.082 µM
same,IC50,[24],0.046 µM
same,CC50,[25],> 0.082 µM
same,IC50,[26],0.036 µM
same,EC50,[27],> 0.082 µM
same,CC50,[28],> 0.082 µM
same,CC50,[29],> 0.082 µM
same,CC50,[30],> 0.046 µM
same,MIC,[31],0.27 µM
same,CC50,[32],> 0.082 µM
same,EC50,[33],> 0.082 µM
same,EC50,[34],> 0.082 µM
same,CC50,[35],> 0.082 µM
same,EC50,[36],> 0.03 µM
same,MIC,[37],0.27 µM
same,CC50,[38],> 0.082 µM
same,EC50,[39],> 0.082 µM
Nc1ncnc2c1ncn2C[C@H](O)CO [(S)-DHPA],EC50,[5],146 µM
same,EC50,[6],> 250 µM
same,CC50,[8],> 250 µM
same,EC50,[10],> 250 µM
same,CC50,[12],> 250 µM
same,CC50,[14],> 250 µM
same,EC50,[15],> 250 µM
same,EC50,[16],> 250 µM
same,CC50,[22],> 250 µM
same,CC50,[40],> 250 µM
same,CC50,[23],> 250 µM
same,CC50,[25],> 250 µM
same,EC50,[27],146 µM
same,CC50,[38],> 250 µM
same,EC50,[39],> 250 µM

# From ChEMBL document CHEMBL1154855 (Eur J Med Chem, 2010)
